# Paper PMC3048907 (Journal of medicinal chemistry, 2011)
# Columns and labels:
# [1] = test system: KB-VIN (MDR line overexpressing P-glycoprotein); assay: Antiproliferative activity assay; assay type: cell-based, human; settings: SRB assay, three days in culture; NA = not active, 20 μg/mL did not reach 50% inhibition
# human tumor cell lines = assay: Antiproliferative activity across the human tumor cell line panel; assay type: cell-based
# In short: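 Cells kept in RPMI-1640 with 25 mM HEPES, 0.25% bicarbonate, 10% FBS and 100 μg/mL kanamycin; trypsinized, seeded at 1500–7500 cells/well. Test compound added from DMSO stock diluted in medium (DMSO ≤0.5% v/v). After 3 days, cells fixed in cold 50% TCA, stained with 0.4% sulforhodamine B, A562 read. GI50 = 50% growth reduction vs untreated; mean of ≥3 determinations.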
# KB-VIN versus KB = settings: P-gp overexpressing MDR tumor cell line vs non-MDR; cited from earlier work
# tubulin = assay: Tubulin assembly assay; assay type: biochemical; settings: 10 μM tubulin, 20 min at 30 °C, highest concentration evaluated 40 μM
# [2] = test system: A549 cells (microtubules and spindles); assay: Immunofluorescence staining of tubulin; assay type: cell-based, human; settings: for microtubules (α-tubulin immunofluorescence) / mitotic spindles (α-tubulin immunofluorescence): A549, 24 h, 0.1 nM 21, 100 nM colchicine, 1.5 nM pacritaxel, 500 nM doxorubicin; for concentration at which antimicrotubule activity was seen: within 24 hr
# KB-VIN cells = assay: Verapamil reversal experiments; assay type: cell-based, human; settings: for effect of verapamil co-treatment on cytotoxic activity (MDR-selectivity): co-treatment with verapamil 1 μg/mL
smiles,measurement,setting,value
"CC1=C(O)C(C)(C)c2oc(-c3ccccc3)cc(=O)c2C1=O [Compound 1, desmosdumotin B]",GI50 KB-VIN,[1],active
same,activity against all non-MDR tumor cells,human tumor cell lines,non-active
same,"selectivity index [collateral sensitivity (CS), activity ratio of MDR line versus non-MDR line]",KB-VIN versus KB,greater than 20
CCC1=C(O)c2c(oc(-c3ccccc3)cc2=O)C(CC)(CC)C1=O [Compound 2],GI50 KB-VIN,[1],active
same,Inhibition of tubulin assembly IC50 ± SD,tubulin,inactive
same,IC50,tubulin; read-out: Inhibition of tubulin assembly IC50 ± SD,> 40 µM
same,activity against all non-MDR tumor cells,human tumor cell lines,non-active
"CCC1=C(O)c2c(oc(-c3ccc4ccccc4c3)cc2=O)C(CC)(CC)C1=O [Compound 11, 2-(Naphthalen-2′-yl)-6,8,8-triethyldesmosdumotin B]",Inhibition of tubulin assembly IC50 ± SD,tubulin,Not obtainable ^c
"CCC1=C(O)c2c(oc(-c3csc4ccccc34)cc2=O)C(CC)(CC)C1=O [Compound 21, 2-(Benzo[b]thiophen-3′-yl)-6,8,8-triethyldesmosdumotin B]",microtubules (α-tubulin immunofluorescence),[2],undetectable
same,mitotic spindles (α-tubulin immunofluorescence),[2],undetectable
same,fold lower concentration than colchicine for antimicrotubule activity,"[2]; A549 cells, 24 hr",1000 fold
same,concentration at which antimicrotubule activity was seen,[2]; A549 cells,0.1 nM
"CCC1=C(O)c2c(oc(-c3csc4ccc(Br)cc34)cc2=O)C(CC)(CC)C1=O [Compound 24, 2-(5′-Bromobenzo[b]thiophen-3′-yl)-6,8,8-triethyldesmosdumotin B]",effect of verapamil co-treatment on cytotoxic activity (MDR-selectivity),KB-VIN cells,partially reversed
"CCC1=C(O)c2c(oc(-c3cccc4ccsc34)cc2=O)C(CC)(CC)C1=O [Compound 27, 2-(Benzo[b]thiophen-7′-yl)-6,8,8-triethyldesmosdumotin B]",effect of verapamil co-treatment on cytotoxic activity (MDR-selectivity),KB-VIN cells,partially reversed
COc1cc2c(c(OC)c1OC)-c1ccc(OC)c(=O)cc1[C@@H](NC(C)=O)CC2 [colchicine],microtubules (α-tubulin immunofluorescence),[2],undetectable
same,mitotic spindles (α-tubulin immunofluorescence),[2],undetectable
same,concentration at which antimicrotubule activity was seen,[2]; A549 cells,100 nM
COc1cccc2c1C(=O)c1c(O)c3c(c(O)c1C2=O)C[C@@](O)(C(=O)CO)C[C@@H]3O[C@H]1C[C@H](N)[C@H](O)[C@H](C)O1 [doxorubicine],microtubules (α-tubulin immunofluorescence),[2],detectable
same,mitotic spindles (α-tubulin immunofluorescence),[2],undetectable
CC(=O)O[C@H]1C(=O)[C@@]2(C)[C@H]([C@H](OC(=O)c3ccccc3)[C@]3(O)C[C@H](OC(=O)[C@H](O)[C@@H](NC(=O)c4ccccc4)c4ccccc4)C(C)=C1C3(C)C)[C@]1(OC(C)=O)CO[C@@H]1C[C@@H]2O [pacritaxel],microtubules (α-tubulin immunofluorescence),[2],detectable
same,mitotic spindles (α-tubulin immunofluorescence),[2],clearly seen
COc1ccc(CCN(C)CCCC(C#N)(c2ccc(OC)c(OC)c2)C(C)C)cc1OC (stereo not shown) [verapamil],effect of verapamil alone on replication of KB-VIN cells,KB-VIN cells; verapamil 1 μg/mL,no effect
